Assay outcomes deposited in PubChem by several laboratories.
Diaphorase inh: inhibits diaphorase or chemically oxidizes, flagging diaphorase assay artifacts; diaphorase resazurin-to-resorufin fluorescence, NADH, 16 min; bacterial (C. kluyveri) enzyme, not human; inhibition, % at 20 µM; hit rate 0.69% among 190,000;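 active means primary screen inhibition at 20 µM above a set limit, cut at about 50% in these data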;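 further: plate controls were DMSO with full reaction for no effect and wells lacking NADH for full effect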
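controls = No-NADH positive control and DMSO neutral control | system = Clostridium kluyveri diaphorase enzyme | timing = reaction incubation of 16 min at room temperature | signal = resorufin fluorescence 544/590 nm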
G6PDH counter: inhibits Leuconostoc G6PDH, flagging false hits in G6PDH-based assays. Purified L. mesenteroides G6PDH, diaphorase/resazurin coupled fluorescence, 45 min. inhibition, % at 5 µM. hit rate 0.12% among 200,000; in the data active means inhibition above about 50%
PfGluPho inh: PfG6PD (Plasmodium falciparum) enzyme inhibition; PfGluPho enzyme, NADPH resazurin-diaphorase fluorescence; inhibition, % at 20 µM; hit rate 0.78% among 350,000;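 active means inhibition reaching at least a set limit at 20 µM in the primary screen, cut at about 59% in these data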;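 further: 0% = DMSO wells with substrate and 100% = DMSO wells lacking glucose-6-phosphate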
HKDC1 inh: inhibitors of human hexokinase HKDC1. AID 493160. recombinant HKDC1, G6PDH/diaphorase resazurin coupled fluorescence. hit rate 0.16% among 340,000. Q2TB90. inhibition, % at 20 µM;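 active means inhibition above about 35% when tested at 20 µM, limit read from the data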;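 further: plate controls were DMSO wells with enzyme for no effect and DMSO wells lacking enzyme for full effect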
Target sequence (Q2TB90 whole entry, looked up): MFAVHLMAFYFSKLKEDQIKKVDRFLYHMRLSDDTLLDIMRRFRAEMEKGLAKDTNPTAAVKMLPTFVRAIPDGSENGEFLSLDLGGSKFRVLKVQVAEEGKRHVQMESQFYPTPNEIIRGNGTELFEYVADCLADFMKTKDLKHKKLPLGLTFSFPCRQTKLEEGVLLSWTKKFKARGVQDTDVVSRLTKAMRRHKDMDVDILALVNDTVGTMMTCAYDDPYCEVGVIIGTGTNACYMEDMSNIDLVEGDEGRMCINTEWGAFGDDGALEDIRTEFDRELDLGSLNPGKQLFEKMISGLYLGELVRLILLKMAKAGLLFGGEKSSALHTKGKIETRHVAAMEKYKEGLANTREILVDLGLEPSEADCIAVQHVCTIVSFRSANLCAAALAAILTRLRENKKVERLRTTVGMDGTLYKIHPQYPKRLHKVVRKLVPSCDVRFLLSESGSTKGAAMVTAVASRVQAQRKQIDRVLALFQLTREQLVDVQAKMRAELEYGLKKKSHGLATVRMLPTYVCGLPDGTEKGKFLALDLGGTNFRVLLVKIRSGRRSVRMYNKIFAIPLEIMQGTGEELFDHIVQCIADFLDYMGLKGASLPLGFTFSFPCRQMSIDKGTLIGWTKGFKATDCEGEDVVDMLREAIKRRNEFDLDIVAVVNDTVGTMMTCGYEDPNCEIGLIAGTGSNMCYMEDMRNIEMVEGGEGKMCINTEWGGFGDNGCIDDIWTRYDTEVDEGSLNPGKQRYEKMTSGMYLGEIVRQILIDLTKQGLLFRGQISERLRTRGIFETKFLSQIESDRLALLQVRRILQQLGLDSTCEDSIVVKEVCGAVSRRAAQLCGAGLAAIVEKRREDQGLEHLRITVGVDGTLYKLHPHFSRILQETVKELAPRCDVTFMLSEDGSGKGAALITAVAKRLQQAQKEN
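Assay system – recombinant HKDC1 (HK5) hexokinase enzyme, produced in-house · Input – HKDC1 at 5 µg/mL · Reagent – glucose plus 1 mM ATP as hexokinase substrates · Timing – 90 min reaction incubation at room temperature, dark · Measured by – G6PDH/diaphorase-coupled fluorescence, 1 mM NADP, 100 µM resazurin, 525/613 nm · Benchmarks – DMSO-enzyme wells negative, buffer-substituted wells positive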
Tb hexokinase: T. brucei hexokinase 1 inhibition; hit rate 0.11% among 220,000; recombinant TbHK1, G6PDH-coupled NADH A340; inhibition, % at 10 µM;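 active means inhibition of 50% or more in the single-dose primary screen; inactive means inhibition below 50%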
PfG6PD confirm: confirmation of Plasmodium falciparum G6PD inhibitors | shares compounds with PfGluPho inh | recombinant PfGluPho, NADPH-diaphorase-resazurin fluorescence | inhibition, % at 20 µM | hit rate 34% among 2,400 | AID 504753;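 active means inhibition of at least 50% at 20 µM in any single replicate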;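 further: 0% = DMSO with substrate and 100% = DMSO lacking glucose-6-phosphate substrate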
Diaphorase 10uM: counter-screen for P. falciparum G6PD inhibitors: diaphorase inhibitors, oxidizers; inhibition, % at 20 µM; hit rate 39% among 820; diaphorase-coupled resazurin reduction, fluorescence, NADPH 10 uM; shares compounds with PfGluPho inh;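 active means average inhibition reaching 50% or more with the compound at 20 µM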;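 further: resorufin red fluorescence formed as diaphorase reduces resazurin using NADPH; 0% = DMSO with enzyme and 100% = DMSO without enzyme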
Diaphorase 30uM: counter-screen for P. falciparum G6PD inhibitors: diaphorase inhibitors, oxidizers. inhibition, % at 20 µM. Diaphorase/resazurin coupled assay, resorufin fluorescence, 30 uM NADPH. hit rate 29% among 820. AID 504863. shares compounds with PfGluPho inh;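 active means inhibition averaging 50% or more, tested at 20 µM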;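 further: 0% = DMSO with enzyme and 100% = DMSO wells lacking diaphorase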
Starred values were filed as active, the others as inactive. Sampled rows, rich in hits. Any-hit rate of the full collection: about 1.3%.

`CC(C)c1nc2sc3c(=O)n(N)cnc3c2c2c1COC(C)(C)C2` gave Diaphorase inh 49, G6PDH counter 4, PfGluPho inh 60*, HKDC1 inh 28, Tb hexokinase -6 and PfG6PD confirm 15.
Screening COc1ccc(C(=O)Nc2ccccc2C(=O)N2CCCCCC2)cc1OC returned PfGluPho inh 12 and HKDC1 inh -4.
Screening COC(=O)c1cc(=O)nc2sc(-c3cccs3)nn12 returned Diaphorase inh 9, G6PDH counter 1, PfGluPho inh 8, HKDC1 inh -4 and Tb hexokinase -25.
`C/C(CCc1ccc2c(c1)OCO2)=N\NC(=O)c1ccccc1` gave Diaphorase inh 10, G6PDH counter 2, PfGluPho inh 2, HKDC1 inh -5 and Tb hexokinase -5.
Screening O=C(Nc1ncc([N+](=O)[O-])s1)c1cccc([N+](=O)[O-])c1 returned PfGluPho inh 103*, HKDC1 inh 2, Tb hexokinase -3, PfG6PD confirm 89*, Diaphorase 10uM 77* and Diaphorase 30uM 69*.
`Cc1ccc(O)c(N=Cc2cccs2)c1` gave Diaphorase inh 30, G6PDH counter 36, PfGluPho inh 71*, HKDC1 inh 15, Tb hexokinase 0 and PfG6PD confirm 45.
Screening C(=N\NC1=Nc2cccc3cccc1c23)/c1ccccc1 returned Diaphorase inh 9, G6PDH counter -2, PfGluPho inh 66*, HKDC1 inh 13, Tb hexokinase -2 and PfG6PD confirm 10.
`C/C(Cn1nnc([N+](=O)[O-])n1)=N\NC(=O)c1ccc(O)cc1O` gave Diaphorase inh 18, G6PDH counter 8, PfGluPho inh 49, HKDC1 inh 8, Tb hexokinase -11, PfG6PD confirm 67*, Diaphorase 10uM 23 and Diaphorase 30uM 31.
`Cc1cc(C(=O)COC(=O)c2ccccc2O)c(C)n1CC1CCCO1` (centres undefined) gave PfGluPho inh 14 and HKDC1 inh -7.
Screening Cc1c(C(=O)N(Cc2ccccc2Cl)C2CCS(=O)(=O)C2)oc2ccccc12 (centres undefined) returned PfGluPho inh 96*, HKDC1 inh 2, PfG6PD confirm 57*, Diaphorase 10uM 59* and Diaphorase 30uM 46.
CC1CCN(S(=O)(=O)c2nnc(NC(=O)c3cccc(Cl)c3)s2)CC1 was read as PfGluPho inh 86*, HKDC1 inh 7 and PfG6PD confirm 42.
For CCn1c(N)c(C(=O)NCCCOC)sc1=S the results were Diaphorase inh 10, G6PDH counter 18, PfGluPho inh 65*, HKDC1 inh -4, Tb hexokinase -16 and PfG6PD confirm 13.
`COc1ccc2nc(NC(=S)N(C)C)sc2c1` gave Diaphorase inh 5, G6PDH counter 4, PfGluPho inh 70*, HKDC1 inh -10, Tb hexokinase -38 and PfG6PD confirm 13.
CN(C)c1ccc(C=c2c3ccccc3n3c2cc(-c2ccc(Cl)cc2)[n+]3C)cc1 was read as PfGluPho inh 55 and HKDC1 inh 18.
Cc1cc(SCCOc2ccc(Br)cc2)nc(N)n1 was read as Diaphorase inh 22, G6PDH counter 3, PfGluPho inh 8, HKDC1 inh -1 and Tb hexokinase -4.
COc1ccc(NCc2ccccc2[N+](=O)[O-])cc1OC was read as Diaphorase inh 35, G6PDH counter 24, PfGluPho inh 34, HKDC1 inh -3 and Tb hexokinase 1.
`CCOc1ccc(CN(C)C(=O)CN2C(=O)NC3(CCCc4ccccc43)C2=O)cc1` (centres undefined) gave PfGluPho inh 3 and HKDC1 inh -1.
Screening CN(C1CCCCC1)S(=O)(=O)c1ccc(=S)[nH]c1 returned PfGluPho inh 61*, HKDC1 inh -4 and PfG6PD confirm 17.
For CCCCCCCCSC1=CC(=O)C(OC)=C(OC)C1=O the results were PfGluPho inh 125*, PfG6PD confirm 86*, Diaphorase 10uM 67* and Diaphorase 30uM 39.
For COc1cc(C(=O)O/N=C2/C=C(C)C(=O)C=C2C)cc(OC)c1OC the results were Diaphorase inh 27, G6PDH counter 21, PfGluPho inh 61*, HKDC1 inh 4, Tb hexokinase -6, PfG6PD confirm 57*, Diaphorase 10uM 27 and Diaphorase 30uM 8.
For COc1cccc(/C=N/NC(=O)CSc2cccc3cccnc23)c1 the results were PfGluPho inh 69*, HKDC1 inh -18, Tb hexokinase -10, PfG6PD confirm 54*, Diaphorase 10uM 64* and Diaphorase 30uM 41.
For CCOc1ccccc1N1CSC2=C(C#N)C(c3c(OC)ccc4ccccc34)CC(=O)N2C1 (centres undefined) the results were Diaphorase inh 67*, G6PDH counter 42, PfGluPho inh 74*, HKDC1 inh 23, Tb hexokinase -22 and PfG6PD confirm 31.
COc1c2ccoc2c(OCC=C(C)C)c2oc(=O)ccc12 was read as Diaphorase inh 28, G6PDH counter 26, PfGluPho inh 68*, HKDC1 inh 4, Tb hexokinase -6, PfG6PD confirm 54*, Diaphorase 10uM 18 and Diaphorase 30uM 29.
`Cc1cccc(C)c1Nc1n[nH]c(=S)s1` gave PfGluPho inh 54.
COc1ccc(NC(=O)c2oc3ccccc3c2CSC)cn1 was read as PfGluPho inh 73*, HKDC1 inh 3 and PfG6PD confirm 29.
O=C1C2C3C=CC(CC3)C2C(=O)N1/N=C/c1ccc(O)c(O)c1 (centres undefined) was read as Diaphorase inh 32, G6PDH counter 6, PfGluPho inh -20, HKDC1 inh -11 and Tb hexokinase -27.
CC1Oc2ccccc2C=C1C1/C(=C(/O)c2ccccc2)C(=O)C(=O)N1CCCN(C)C (centres undefined) was read as Diaphorase inh 17, G6PDH counter 5, PfGluPho inh -11, HKDC1 inh -6 and Tb hexokinase -27.
Screening COc1cc(/C=C2\SC(=S)N(NC(=O)c3cccnc3)C2=O)ccc1O returned PfGluPho inh -52, HKDC1 inh -2 and Tb hexokinase -2.
For CCN(CC)c1ccc(NC(=O)COc2ccccc2C#N)cc1S(=O)(=O)Nc1ccc(OC)cc1 the results were Diaphorase inh 20, G6PDH counter 0, PfGluPho inh 3, HKDC1 inh -3 and Tb hexokinase 10.
Cc1ccccc1N/C(SCc1cccc(Br)c1)=C(/C#N)C(N)=O was read as Diaphorase inh 11, G6PDH counter 5, PfGluPho inh 97*, HKDC1 inh 1, Tb hexokinase -3, PfG6PD confirm 67*, Diaphorase 10uM 61* and Diaphorase 30uM 33.
